From ChEMBL document CHEMBL4033651, “Exploration of flexible phenylpropylurea scaffold as novel cardiac myosin activators for the treatment of systolic heart failure” (Eur J Med Chem, 2017)

Experiments:
Bos taurus = species: Bos taurus; assay: Activation of actin-stimulated bovine cardiac myosin S1 fragment ATPase activity in sarcomere at 10 uM after 10 mins by spectrophotometric analysis
In short: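 Bovine cardiac S1 myosin with actin thin filament complex at pCa 6.5, in 20 mM Tris HCl pH 7.5, 15 mM KCl, 6 mM MgCl2, 1 mM ATP. Compound at 10 μM, 10 min at room temperature. Stopped with Cytophos reagent; liberated phosphate read at 650 nm. % activity calculated relative to DMSO negative control, blank-corrected.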

Rattus norvegicus [1] = assay: Positive inotropic activity in Sprague-Dawley rat heart assessed as ejection fraction at 2 to 16 ug/kg/min for 3 mins by echocardiographic analysis; assay type: functional
In short: (§1)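 Seven-week-old male Sprague-Dawley rats under 1.5 % isoflurane via nosecone. Drug given through a right internal jugular vein central line. Left ventricular fractional shortening and ejection fraction measured by echocardiography with and without sample, expressed as % increase.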

Oryctolagus cuniculus = species: Oryctolagus cuniculus; assay: Activation of actin-stimulated rabbit psoas skeletal muscle myosin S1 fragment ATPase activity at 100 uM after 10 mins by spectrophotometric analysis
In short: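 Rabbit skeletal S1 myosin with actin thin filament complex at pCa 6.5, in 20 mM Tris HCl pH 7.5, 15 mM KCl, 6 mM MgCl2, 1 mM ATP. Compound at single 100 uM dose, 10 min at room temperature. Cytophos stop; phosphate read at 650 nm. % activity versus blank-corrected DMSO control.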

Gallus gallus = species: Gallus gallus; assay: Activation of actin-stimulated chicken gizzard smooth muscle myosin S1 fragment ATPase activity at 100 uM after 10 mins by spectrophotometric analysis
In short: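 Chicken gizzard smooth muscle S1 myosin with actin plus tropomyosin at pCa 6.5, in 20 mM Tris HCl pH 7.5, 15 mM KCl, 6 mM MgCl2, 1 mM ATP. Compound at single 100 uM dose, 10 min at room temperature. Cytophos stop; phosphate read at 650 nm. % activity versus blank-corrected DMSO control.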

Rattus norvegicus [2] = assay: Positive inotropic activity in Sprague-Dawley rat heart assessed as left ventricle fractional shortening at 2 to 16 ug/kg/min for 3 mins by echocardiographic analysis; assay type: functional; in short: as §1
[3] = Solubility of the compound in water; assay type: physicochemical; conditions: buffer
In short: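 Final solution concentration measured by HPLC against three standards of known concentration.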

[4] = Stability of the compound after 3 months by TLC analysis; assay type: physicochemical; conditions: 2191.5 h
Rattus norvegicus [5] = assay: Effect on hemodynamic parameters in Sprague-Dawley rat heart assessed as dPdT max at 8 ug/kg/min (reference value: 4162 to 5214 mmHg/s); assay type: functional
Rattus norvegicus [6] = assay: Effect on hemodynamic parameters in Sprague-Dawley rat heart assessed as end-diastolic pressure at 4 ug/kg/min (reference value: 7.68 to 9.83 mmHg); assay type: functional
Rattus norvegicus [7] = assay: Effect on hemodynamic parameters in Sprague-Dawley rat heart assessed as dPdT min at 4 ug/kg/min (reference value: -5462 to -4898 mmHg/s); assay type: functional
Rattus norvegicus [8] = assay: Positive inotropic activity in Sprague-Dawley rat heart assessed as heart rate at 4 ug/kg/min for 3 mins by echocardiographic analysis (reference value: 281 to 347 bpm); assay type: functional
Rattus norvegicus [9] = assay: Positive inotropic activity in Sprague-Dawley rat heart assessed as ejection fraction at 4 ug/kg/min for 3 mins by echocardiographic analysis (reference value: 67.16 to 85.81%); assay type: functional; in short: as §1
Rattus norvegicus [10] = assay: Positive inotropic activity in Sprague-Dawley rat heart assessed as ejection fraction at 8 ug/kg/min for 3 mins by echocardiographic analysis (reference value: 67.16 to 85.81%); assay type: functional; in short: as §1
Rattus norvegicus [11] = assay: Positive inotropic activity in Sprague-Dawley rat heart assessed as heart rate at 8 ug/kg/min for 3 mins by echocardiographic analysis (reference value: 281 to 347 bpm); assay type: functional
Rattus norvegicus [12] = assay: Effect on hemodynamic parameters in Sprague-Dawley rat heart assessed as end-systolic pressure at 8 ug/kg/min (reference value: 87.48 to 97.85 mmHg); assay type: functional
Rattus norvegicus [13] = assay: Effect on hemodynamic parameters in Sprague-Dawley rat heart assessed as heart rate at 8 ug/kg/min (reference value: 260 to 322 bpm); assay type: functional
Rattus norvegicus [14] = assay: Effect on hemodynamic parameters in Sprague-Dawley rat heart assessed as dPdT min at 8 ug/kg/min (reference value: -5462 to -4611 mmHg/s); assay type: functional
Rattus norvegicus [15] = assay: Positive inotropic activity in Sprague-Dawley rat heart assessed as left ventricular posterior wall thickness end systole at 4 ug/kg/min for 3 mins by echocardiographic analysis (reference value: 2.07 to 2.46 mm); assay type: functional
In short: (§2)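 Male Sprague-Dawley rats, seven weeks old, anaesthetised with 1.5 % isoflurane given by nosecone. Compound infused through the right internal jugular vein, used as a central venous line. Left ventricular dimensions measured by echocardiography.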

Rattus norvegicus [16] = assay: Positive inotropic activity in Sprague-Dawley rat heart assessed as left ventricular posterior wall thickness end systole at 8 ug/kg/min for 3 mins by echocardiographic analysis (reference value: 2.07 to 2.46 mm); assay type: functional; in short: as §2
Rattus norvegicus [17] = assay: Positive inotropic activity in Sprague-Dawley rat heart assessed as left ventricular internal diameter end diastole at 4 ug/kg/min for 3 mins by echocardiographic analysis (reference value: 5.66 to 7.80 mm); assay type: functional; in short: as §2
Rattus norvegicus [18] = assay: Effect on hemodynamic parameters in Sprague-Dawley rat heart assessed as end-diastolic pressure at 8 ug/kg/min (reference value: 7.68 to 9.83 mmHg); assay type: functional
Rattus norvegicus [19] = assay: Effect on hemodynamic parameters in Sprague-Dawley rat heart assessed as end-systolic pressure at 4 ug/kg/min (reference value: 94.65 to 97.85 mmHg); assay type: functional
Rattus norvegicus [20] = assay: Positive inotropic activity in Sprague-Dawley rat heart assessed as fractional shortening at 4 ug/kg/min for 3 mins by echocardiographic analysis (reference value: 38.60 to 55.81%); assay type: functional; in short: as §1
Rattus norvegicus [21] = assay: Positive inotropic activity in Sprague-Dawley rat heart assessed as fractional shortening at 16 ug/kg/min for 3 mins by echocardiographic analysis (reference value: 38.60 to 55.81%); assay type: functional; in short: as §1
Rattus norvegicus [22] = assay: Positive inotropic activity in Sprague-Dawley rat heart assessed as left ventricular posterior wall thickness end systole at 16 ug/kg/min for 3 mins by echocardiographic analysis (reference value: 2.07 to 2.46 mm); assay type: functional; in short: as §2
Rattus norvegicus [23] = assay: Positive inotropic activity in Sprague-Dawley rat heart assessed as heart rate at 16 ug/kg/min for 3 mins by echocardiographic analysis (reference value: 281 to 347 bpm); assay type: functional
Rattus norvegicus [24] = assay: Positive inotropic activity in Sprague-Dawley rat heart assessed as left ventricular posterior wall thickness end diastole at 16 ug/kg/min for 3 mins by echocardiographic analysis (reference value: 0.88 to 1.54 mm); assay type: functional; in short: as §2
Rattus norvegicus [25] = assay: Positive inotropic activity in Sprague-Dawley rat heart assessed as left ventricular posterior wall thickness end diastole at 8 ug/kg/min for 3 mins by echocardiographic analysis (reference value: 0.88 to 1.54 mm); assay type: functional; in short: as §2
Rattus norvegicus [26] = assay: Positive inotropic activity in Sprague-Dawley rat heart assessed as left ventricular internal diameter end diastole at 8 ug/kg/min for 3 mins by echocardiographic analysis (reference value: 5.66 to 7.80 mm); assay type: functional; in short: as §2
Rattus norvegicus [27] = assay: Positive inotropic activity in Sprague-Dawley rat heart assessed as left ventricular internal diameter end diastole at 16 ug/kg/min for 3 mins by echocardiographic analysis (reference value: 5.66 to 7.80 mm); assay type: functional
Rattus norvegicus [28] = assay: Effect on hemodynamic parameters in Sprague-Dawley rat heart assessed as dPdT max at 4 ug/kg/min (reference value: 4985 to 5214 mmHg/s); assay type: functional
Rattus norvegicus [29] = assay: Effect on hemodynamic parameters in Sprague-Dawley rat heart assessed as heart rate at 4 ug/kg/min (reference value: 260 to 322 bpm); assay type: functional
Rattus norvegicus [30] = assay: Positive inotropic activity in Sprague-Dawley rat heart assessed as left ventricular posterior wall thickness end diastole at 4 ug/kg/min for 3 mins by echocardiographic analysis (reference value: 0.88 to 1.54 mm); assay type: functional; in short: as §2
Rattus norvegicus [31] = assay: Positive inotropic activity in Sprague-Dawley rat heart assessed as ejection fraction at 16 ug/kg/min for 3 mins by echocardiographic analysis (reference value: 67.16 to 85.81%); assay type: functional; in short: as §1
Rattus norvegicus [32] = assay: Positive inotropic activity in Sprague-Dawley rat heart assessed as fractional shortening at 8 ug/kg/min for 3 mins by echocardiographic analysis (reference value: 38.60 to 55.81%); assay type: functional; in short: as §1

## O=C(NCCCCc1ccccc1)NCCN1CCOCC1
Bos taurus
  Activity: 42.7%

## O=C(NCCCc1ccccc1)NCCc1ccccc1
Rattus norvegicus [1]
  Activity: 12.15%
Oryctolagus cuniculus
  Activity: -2.1%
Gallus gallus
  Activity: -4.7%
Bos taurus
  Activity: 51.1%
Rattus norvegicus [2]
  Activity: 18.9%

## O=S(=O)(NCCCc1ccccc1)NCCc1ccccc1
Bos taurus
  Activity: 32.1%

## O=C(NCCc1ccccc1)N1CCN(c2ccccc2)CC1
Bos taurus
  Activity: 36.6%

## O=C(NCCCC1CCCCC1)NCCC1CCCCC1
Bos taurus
  Activity: 44.4%

## O=C(NCCCc1ccccc1)NC1CCCCC1
Bos taurus
  Activity: 20.3%

## O=C(NCCCc1ccccc1)NCc1ccco1
Bos taurus
  Activity: 36.7%

## O=C(NCCCc1ccccc1)N1CCCC1c1ccccc1 (stereo unspecified)
Bos taurus
  Activity: 32.4%

## O=C(NCCCc1ccccc1)N1CCCC(c2ccccc2)C1 (stereo unspecified)
Bos taurus
  Activity: 35.2%

## O=C(NCCCc1ccccc1)NCc1ccc2[nH]ccc2c1
Bos taurus
  Activity: 37.2%

## O=C(NCCCc1ccccc1)NCCN1CCOCC1
Rattus norvegicus [1]
  Activity: 15.65%
Oryctolagus cuniculus
  Activity: -5.3%
Gallus gallus
  Activity: 3.1%
Bos taurus
  Activity: 44%
Rattus norvegicus [2]
  Activity: 24.79%

## O=C(NCCCc1ccccc1)NCc1cccs1
Bos taurus
  Activity: 47.6%

## O=C(NCCCc1ccccc1)NCCc1ccccn1
Bos taurus
  Activity: 30%

## O=C(NCCCc1ccccc1)NCCc1cccs1
Bos taurus
  Activity: 29.6%

## c1ccc(CCCCCNCCc2ccccc2)cc1
Bos taurus
  Activity: 1.6%

## c1ccc(CCCCNCCCc2ccccc2)cc1
Bos taurus
  Activity: 11.9%

## O=C(NCCCC1CCCCC1)NCCc1ccccc1
Bos taurus
  Activity: 37.9%

## Cc1ccc2c(c1)C(=O)[C@]1(O)CCN(c3ccccc3)C1=N2
Oryctolagus cuniculus
  Activity: -50.7%
Gallus gallus
  Activity: -35.7%

## O=C(NCCCc1ccccc1)NC1Cc2ccccc2C1
Bos taurus
  Activity: 61.9%
[3]
  solubility: Insoluble

## O=C(NCCCc1ccccc1)NCCCc1ccccc1
Bos taurus
  Activity: 45.5%

## O=C(NCCCn1ccnc1)NCCc1ccccc1
Bos taurus
  Activity: 32.6%

## O=C(NCCCc1ccccc1)N1CCCCC1c1ccccc1 (stereo unspecified)
Rattus norvegicus [1]
  Activity: 9.26%
Bos taurus
  Activity: 73%
Rattus norvegicus [2]
  Activity: 13.32%

## O=C(NCCCc1ccccc1)NCCc1ccco1
Bos taurus
  Activity: 30.6%

## O=C(NCCCc1ccccc1)NCC1CCOCC1
Rattus norvegicus [1]
  Activity: 13.1%
Oryctolagus cuniculus
  Activity: 4.4%
Gallus gallus
  Activity: 5.1%
Bos taurus
  Activity: 81.4%
Rattus norvegicus [2]
  Activity: 20.5%

## CN(CCCc1ccccc1)C(=O)N(C)CCc1ccccc1
Rattus norvegicus [1]
  Activity: 3.41%
Bos taurus
  Activity: 72.4%
Rattus norvegicus [2]
  Activity: 5.74%

## O=C(COCCc1ccccc1)COCc1ccccc1
[4]
  Stability: Unstable
Bos taurus
  Activity: 42.9%

## O=C(NCCCc1ccccc1)Nc1ccccc1
Bos taurus
  Activity: 46.2%

## O=C(NCCCc1ccccc1)NCC1CCCCC1
Bos taurus
  Activity: 60.2%

## O=C(CCCCc1ccccc1)NCCc1ccccc1
Bos taurus
  Activity: 39.1%

## O=C(NCCCc1ccccc1)NCCC1CCCCC1
Bos taurus
  Activity: 61.4%

## O=C(NCCCN1CCOCC1)NCCc1ccccc1
Bos taurus
  Activity: 32.9%

## S=C(NCCCc1ccccc1)NCCc1ccccc1
Bos taurus
  Activity: 10.3%

## O=C(NCCc1ccccc1)N1CCC(c2ccccc2)CC1
Bos taurus
  Activity: 46.6%
[3]
  solubility: Insoluble

## CC(CCc1ccc(O)cc1)NCCc1ccc(O)c(O)c1 (stereo unspecified) [DOBUTAMINE]
Rattus norvegicus [5]
  Activity: 9314 mmHg/s
Rattus norvegicus [6]
  Activity: 9.38 mmHg
Rattus norvegicus [7]
  Activity: -4936 mmHg/s
Rattus norvegicus [8]
  Activity: 393 bpm
Rattus norvegicus [9]
  Activity: 93.42%
Rattus norvegicus [10]
  Activity: 96.79%
Rattus norvegicus [11]
  Activity: 416 bpm
Rattus norvegicus [12]
  Activity: 103.12 mmHg
Rattus norvegicus [13]
  Activity: 309 bpm
Rattus norvegicus [14]
  Activity: -4368 mmHg/s
Rattus norvegicus [15]
  Activity: 2.93 mm
Rattus norvegicus [16]
  Activity: 3.08 mm
Rattus norvegicus [17]
  Activity: 6.98 mm
Rattus norvegicus [18]
  Activity: 7.68 mmHg
Rattus norvegicus [19]
  Activity: 96.65 mmHg
Rattus norvegicus [20]
  Activity: 68.11%
Rattus norvegicus [21]
  Activity: 82.57%
Rattus norvegicus [22]
  Activity: 3.59 mm
Rattus norvegicus [23]
  Activity: 421 bpm
Rattus norvegicus [24]
  Activity: 1.16 mm
Rattus norvegicus [25]
  Activity: 1.36 mm
Rattus norvegicus [26]
  Activity: 6.93 mm
Rattus norvegicus [27]
  Activity: 6.68 mm
Rattus norvegicus [28]
  Activity: 6073 mmHg/s
Rattus norvegicus [29]
  Activity: 270 bpm
Rattus norvegicus [30]
  Activity: 1.06 mm
Rattus norvegicus [31]
  Activity: 98.65%
Rattus norvegicus [32]
  Activity: 75.91%
